Test results taken from ChEMBL document CHEMBL1142420, “Synthesis and DNA-cleaving activity of lactenediynes conjugated with DNA-complexing moieties” (2008).

Tests used:
Assay type in all cases: functional
T47D = assay: Cytotoxicity against human T47D cells after 48 hrs by SRB assay
Procedure, shortened: (§1)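 Run at NCI: cell lines exposed 48 h to a range of concentrations, with untreated controls under identical conditions. Growth measured by sulforhodamine B staining with colorimetric read-out. Percent growth computed from test, time-zero and control absorbances. GI50, TGI and LC50 read from PG versus log10 molar concentration as the concentrations giving PG = 50, 0 and -50.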

SK-MEL-2 = assay: Cytotoxicity against human SK-MEL-2 cells after 48 hrs by SRB assay; settings: SK-MEL-2, 48 h; procedure, shortened: as §1
HCT-116 = assay: Cytotoxicity against human HCT116 cells after 48 hrs by SRB assay; settings: HCT-116, 48 h; procedure, shortened: as §1
OVCAR-5 = assay: Cytotoxicity against human OVCAR5 cells after 48 hrs by SRB assay; settings: OVCAR-5, 48 h; procedure, shortened: as §1
DU-145 = assay: Cytotoxicity against human DU145 cells after 48 hrs by SRB assay; settings: DU-145, 48 h; procedure, shortened: as §1
UO-31 = assay: Cytotoxicity against human UO31 cells after 48 hrs by SRB assay; settings: UO-31, 48 h; procedure, shortened: as §1
RXF 393 = assay: Cytotoxicity against human […] cells after 48 hrs by SRB assay; settings: RXF 393, 48 h; procedure, shortened: as §1
A498 = assay: Cytotoxicity against human A498 cells after 48 hrs by SRB assay; settings: A498, 48 h; procedure, shortened: as §1
COLO 205 = assay: Cytotoxicity against human COLO205 cells after 48 hrs by SRB assay; settings: COLO 205, 48 h; procedure, shortened: as §1
NCI/ADR-RES = assay: Cytotoxicity against human NCI/ADR-RES cells after 48 hrs by SRB assay; procedure, shortened: as §1
CAKI-1 = assay: Cytotoxicity against human CAKI1 cells after 48 hrs by SRB assay; settings: CAKI-1, 48 h; procedure, shortened: as §1
BT-549 = assay: Cytotoxicity against human BT549 cells after 48 hrs by SRB assay; settings: BT-549, 48 h; procedure, shortened: as §1
HOP-62 = assay: Cytotoxicity against human HOP62 cells after 48 hrs by SRB assay; settings: HOP-62, 48 h; procedure, shortened: as §1
OVCAR-4 = assay: Cytotoxicity against human OVCAR4 cells after 48 hrs by SRB assay; settings: OVCAR-4, 48 h; procedure, shortened: as §1
A549 = assay: Cytotoxicity against human A549 cells after 48 hrs by SRB assay; settings: A549, 48 h; procedure, shortened: as §1
SF-539 = assay: Cytotoxicity against human SF539 cells after 48 hrs by SRB assay; settings: SF-539, 48 h; procedure, shortened: as §1
RPMI-8226 = assay: Cytotoxicity against human RPMI8226 cells after 48 hrs by SRB assay; settings: RPMI-8226, 48 h; procedure, shortened: as §1
KM12 = assay: Cytotoxicity against human KM12 cells after 48 hrs by SRB assay; settings: KM12, 48 h; procedure, shortened: as §1
SNB-75 = assay: Cytotoxicity against human SNB75 cells after 48 hrs by SRB assay; settings: SNB-75, 48 h; procedure, shortened: as §1
TK-10 = assay: Cytotoxicity against human TK10 cells after 48 hrs by SRB assay; settings: TK-10, 48 h; procedure, shortened: as §1
[1] = read-out: Log LC50 (the source's name) (converted)

Compound: CC(=O)O[C@@H]1C#C/C=C\C#CC[C@H]2C(=O)N(C(=O)OC(C)(C)C)[C@H]12
- GI50 (T47D): 100 µM
- CC50 (T47D; [1]): > 100 µM
- TGI (T47D; read-out: Log TGI (converted)): > 100 µM
- GI50 (SK-MEL-2): 47.9 µM
- CC50 (SK-MEL-2; [1]): > 100 µM
- TGI (SK-MEL-2; read-out: Log TGI (converted)): > 100 µM
- GI50 (HCT-116): 25.7 µM
- CC50 (HCT-116; [1]): > 100 µM
- TGI (HCT-116; read-out: Log TGI (converted)): > 100 µM
- GI50 (OVCAR-5): > 100 µM
- CC50 (OVCAR-5; [1]): > 100 µM
- TGI (OVCAR-5; read-out: Log TGI (converted)): > 100 µM
- GI50 (DU-145): 16.2 µM
- CC50 (DU-145; [1]): > 100 µM
- TGI (DU-145; read-out: Log TGI (converted)): 56.2 µM
- GI50 (UO-31): 5.89 µM
- CC50 (UO-31; [1]): > 100 µM
- TGI (UO-31; read-out: Log TGI (converted)): > 100 µM
- GI50 (RXF 393): 20.4 µM
- CC50 (RXF 393; [1]): > 100 µM
- TGI (RXF 393; read-out: Log TGI (converted)): 69.2 µM
- GI50 (A498): 17 µM
- CC50 (A498; [1]): > 100 µM
- TGI (A498; read-out: Log TGI (converted)): 97.7 µM
- GI50 (COLO 205): 39.8 µM
- CC50 (COLO 205; [1]): > 100 µM
- TGI (COLO 205; read-out: Log TGI (converted)): > 100 µM
- GI50 (NCI/ADR-RES): 28.8 µM
- CC50 (NCI/ADR-RES; [1]): > 100 µM
- TGI (NCI/ADR-RES; read-out: Log TGI (converted)): > 100 µM
- GI50 (CAKI-1): 0.355 µM
- CC50 (CAKI-1; [1]): 60.3 µM
- TGI (CAKI-1; read-out: Log TGI (converted)): 6.46 µM
- GI50 (BT-549): 24.5 µM
- CC50 (BT-549; [1]): > 100 µM
- TGI (BT-549; read-out: Log TGI (converted)): > 100 µM
- GI50 (HOP-62): 5.01 µM
- CC50 (HOP-62; [1]): > 100 µM
- TGI (HOP-62; read-out: Log TGI (converted)): 38 µM
- GI50 (OVCAR-4): > 100 µM
- CC50 (OVCAR-4; [1]): > 100 µM
- TGI (OVCAR-4; read-out: Log TGI (converted)): > 100 µM
- GI50 (A549): 28.2 µM
- CC50 (A549; [1]): > 100 µM
- TGI (A549; read-out: Log TGI (converted)): > 100 µM
- GI50 (SF-539): 0.724 µM
- CC50 (SF-539; [1]): 25.7 µM
- TGI (SF-539; read-out: Log TGI (converted)): 5.37 µM
- GI50 (RPMI-8226): 17.8 µM
- CC50 (RPMI-8226; [1]): > 100 µM
- TGI (RPMI-8226; read-out: Log TGI (converted)): > 100 µM
- GI50 (KM12): > 100 µM
- CC50 (KM12; [1]): > 100 µM
- TGI (KM12; read-out: Log TGI (converted)): > 100 µM
- GI50 (SNB-75): 38 µM
- CC50 (SNB-75; [1]): > 100 µM
- TGI (SNB-75; read-out: Log TGI (converted)): > 100 µM
- GI50 (TK-10): 35.5 µM
- CC50 (TK-10; [1]): > 100 µM
- TGI (TK-10; read-out: Log TGI (converted)): > 100 µM
